pIC50, pKi: −log10 of the molar value.
What was measured:
[1] = target: T1, C-C chemokine receptor type 2 (Homo sapiens, UniProt P41597); experiment: Antagonist activity at human CCR2 expressed in CHO cells assessed as inhibition of MCP1-induced [35S]-GTPgammaS binding after 3 hrs; format: functional, cell-based
Target sequence in this assay (P41597 whole entry): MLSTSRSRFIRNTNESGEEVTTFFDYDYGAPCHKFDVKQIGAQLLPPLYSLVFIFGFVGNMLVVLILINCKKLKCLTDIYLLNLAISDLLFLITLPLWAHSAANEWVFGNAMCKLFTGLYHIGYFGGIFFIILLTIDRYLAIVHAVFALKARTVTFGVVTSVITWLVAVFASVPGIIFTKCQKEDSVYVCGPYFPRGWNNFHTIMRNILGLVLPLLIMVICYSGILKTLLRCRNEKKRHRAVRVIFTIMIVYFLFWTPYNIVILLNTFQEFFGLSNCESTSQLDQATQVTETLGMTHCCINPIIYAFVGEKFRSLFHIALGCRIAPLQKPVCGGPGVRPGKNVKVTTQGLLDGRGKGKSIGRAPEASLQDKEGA

[2] = target: T1, C-C chemokine receptor type 2; experiment: Antagonist activity at CCR2 in human THP1 cells assessed as inhibition of CCL2-induced chemotaxis at 1 uM in presence of 0.1% human serum; format: functional, cell-based; settings: THP-1
Method in brief: (§1)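 Boyden chamber (48-well) chemotaxis of THP-1 cells stimulated with CCL2. Foetal bovine serum or human serum was added to the assay buffer.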
Target sequence in this assay (P41597 whole entry, looked up): as the sequence (P41597 whole entry) above

[3] = target: T1, C-C chemokine receptor type 2; experiment: Antagonist activity at CCR2 in human THP1 cells assessed as inhibition of CCL2-induced chemotaxis at 1 uM in presence of 1% human serum; format: functional, cell-based; settings: THP-1; method in brief: as §1
Target sequence in this assay (P41597 whole entry, looked up): as the sequence (P41597 whole entry) above

[4] = Oral bioavailability in rat; format: ADME, organism-based; settings: in vivo
[5] = Half life in iv dosed in rat; format: ADME, organism-based; settings: in vivo
[6] = Half life in po dosed in rat; format: ADME, organism-based; settings: in vivo
[7] = Clearance in rat; format: ADME, organism-based; settings: in vivo
Rattus norvegicus = species: Rattus norvegicus; experiment: Volume of distribution in rat; format: ADME, organism-based; settings: in vivo
Cytochrome P450 1A2 = target: T2, Cytochrome P450 1A2 (Homo sapiens, UniProt P05177); experiment: Inhibition of CYP1A2; format: ADME
T2 sequence (P05177 whole entry): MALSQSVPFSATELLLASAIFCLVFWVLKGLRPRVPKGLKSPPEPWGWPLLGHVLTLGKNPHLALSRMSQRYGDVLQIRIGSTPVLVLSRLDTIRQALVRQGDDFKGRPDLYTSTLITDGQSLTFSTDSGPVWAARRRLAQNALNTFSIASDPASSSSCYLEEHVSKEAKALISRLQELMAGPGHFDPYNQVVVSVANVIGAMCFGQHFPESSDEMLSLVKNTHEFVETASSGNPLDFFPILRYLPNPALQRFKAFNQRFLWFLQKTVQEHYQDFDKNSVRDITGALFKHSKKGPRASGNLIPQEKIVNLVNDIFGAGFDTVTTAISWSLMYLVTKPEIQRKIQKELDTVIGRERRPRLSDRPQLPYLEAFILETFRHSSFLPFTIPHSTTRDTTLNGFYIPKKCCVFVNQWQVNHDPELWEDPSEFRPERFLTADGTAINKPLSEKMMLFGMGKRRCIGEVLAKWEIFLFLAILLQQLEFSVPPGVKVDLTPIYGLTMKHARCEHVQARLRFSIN

Cytochrome P450 2C19 = Cytochrome P450 2C19 (Homo sapiens, UniProt P33261); experiment: Inhibition of CYP2C19; format: ADME
Sequence of Cytochrome P450 2C19 (P33261 whole entry): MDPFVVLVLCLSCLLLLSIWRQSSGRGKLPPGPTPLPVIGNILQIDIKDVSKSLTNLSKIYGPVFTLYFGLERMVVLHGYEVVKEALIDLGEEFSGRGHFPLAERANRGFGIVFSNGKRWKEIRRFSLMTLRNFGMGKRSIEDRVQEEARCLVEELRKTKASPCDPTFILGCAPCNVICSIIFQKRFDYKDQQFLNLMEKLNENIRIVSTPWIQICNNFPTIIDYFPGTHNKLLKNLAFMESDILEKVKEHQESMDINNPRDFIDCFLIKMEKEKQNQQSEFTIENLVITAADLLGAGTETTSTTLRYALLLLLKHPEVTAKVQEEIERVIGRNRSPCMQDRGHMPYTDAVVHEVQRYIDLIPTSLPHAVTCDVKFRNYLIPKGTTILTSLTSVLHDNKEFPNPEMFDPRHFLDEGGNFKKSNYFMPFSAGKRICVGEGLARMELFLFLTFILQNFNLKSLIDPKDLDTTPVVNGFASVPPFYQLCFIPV

Cytochrome P450 2C9 = Cytochrome P450 2C9 (Homo sapiens, UniProt P11712); experiment: Inhibition of CYP2C9; format: ADME
Sequence of Cytochrome P450 2C9 (P11712 whole entry): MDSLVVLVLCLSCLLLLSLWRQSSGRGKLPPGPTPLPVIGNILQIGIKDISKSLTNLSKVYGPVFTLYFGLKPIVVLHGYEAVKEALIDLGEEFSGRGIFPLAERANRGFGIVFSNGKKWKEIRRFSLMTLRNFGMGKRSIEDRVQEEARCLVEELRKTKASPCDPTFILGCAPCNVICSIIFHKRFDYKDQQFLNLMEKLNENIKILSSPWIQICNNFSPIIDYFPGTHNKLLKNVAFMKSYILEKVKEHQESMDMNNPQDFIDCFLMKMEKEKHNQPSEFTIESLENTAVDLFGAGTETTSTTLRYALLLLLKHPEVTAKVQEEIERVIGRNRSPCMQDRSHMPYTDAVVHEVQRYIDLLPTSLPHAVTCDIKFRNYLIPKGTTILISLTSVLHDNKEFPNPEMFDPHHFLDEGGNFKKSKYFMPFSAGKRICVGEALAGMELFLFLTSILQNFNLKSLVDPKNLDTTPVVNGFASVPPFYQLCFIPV

Cytochrome P450 2D6 = Cytochrome P450 2D6 (Homo sapiens, UniProt P10635); experiment: Inhibition of CYP2D6; format: ADME
Sequence of Cytochrome P450 2D6 (P10635 whole entry): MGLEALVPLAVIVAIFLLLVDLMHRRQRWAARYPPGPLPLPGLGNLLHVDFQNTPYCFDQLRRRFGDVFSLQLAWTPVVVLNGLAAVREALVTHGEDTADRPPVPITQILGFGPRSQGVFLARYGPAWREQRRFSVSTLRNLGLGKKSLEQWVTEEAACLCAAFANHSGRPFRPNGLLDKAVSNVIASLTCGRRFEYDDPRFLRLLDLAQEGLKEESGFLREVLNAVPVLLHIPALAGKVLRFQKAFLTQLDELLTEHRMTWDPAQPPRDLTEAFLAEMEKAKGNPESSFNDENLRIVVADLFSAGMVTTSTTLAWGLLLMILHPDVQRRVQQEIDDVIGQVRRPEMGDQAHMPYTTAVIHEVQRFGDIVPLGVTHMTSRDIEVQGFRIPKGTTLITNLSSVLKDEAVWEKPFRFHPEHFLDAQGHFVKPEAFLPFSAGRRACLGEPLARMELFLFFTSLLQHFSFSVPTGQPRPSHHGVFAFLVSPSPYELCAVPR

Cytochrome P450 3A4 = Cytochrome P450 3A4 (Homo sapiens, UniProt P08684); experiment: Inhibition of CYP3A4; format: ADME
Sequence of Cytochrome P450 3A4 (P08684 whole entry): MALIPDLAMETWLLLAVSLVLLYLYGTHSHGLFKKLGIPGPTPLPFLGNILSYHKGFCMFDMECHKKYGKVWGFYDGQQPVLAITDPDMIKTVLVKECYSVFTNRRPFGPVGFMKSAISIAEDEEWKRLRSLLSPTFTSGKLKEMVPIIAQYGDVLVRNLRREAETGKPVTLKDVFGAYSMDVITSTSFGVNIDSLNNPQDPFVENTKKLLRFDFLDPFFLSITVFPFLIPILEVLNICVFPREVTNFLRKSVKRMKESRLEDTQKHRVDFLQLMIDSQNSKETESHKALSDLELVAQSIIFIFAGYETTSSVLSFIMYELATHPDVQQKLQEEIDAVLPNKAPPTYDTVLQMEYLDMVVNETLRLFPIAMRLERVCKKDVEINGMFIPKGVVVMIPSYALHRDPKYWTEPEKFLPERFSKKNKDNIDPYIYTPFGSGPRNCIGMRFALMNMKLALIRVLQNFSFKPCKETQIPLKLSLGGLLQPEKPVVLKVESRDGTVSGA

[8] = target: T3, C-C chemokine receptor type 4 (Homo sapiens, UniProt P51679); experiment: Antagonist activity at CCR4; format: functional
T3 sequence (P51679 whole entry): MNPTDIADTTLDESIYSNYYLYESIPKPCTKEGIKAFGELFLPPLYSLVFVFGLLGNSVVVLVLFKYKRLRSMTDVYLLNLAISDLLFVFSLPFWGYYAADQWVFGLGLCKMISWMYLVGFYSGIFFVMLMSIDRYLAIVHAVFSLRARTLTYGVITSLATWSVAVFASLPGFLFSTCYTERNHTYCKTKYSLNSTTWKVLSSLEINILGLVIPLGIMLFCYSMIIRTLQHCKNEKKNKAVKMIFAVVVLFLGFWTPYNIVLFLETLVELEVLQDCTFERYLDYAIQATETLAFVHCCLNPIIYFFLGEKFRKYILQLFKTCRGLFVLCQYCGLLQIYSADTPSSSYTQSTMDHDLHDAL

[9] = target: C-C chemokine receptor type 5 (Homo sapiens, UniProt P51681); experiment: Antagonist activity at CCR5; format: functional
Sequence of C-C chemokine receptor type 5 (P51681 whole entry): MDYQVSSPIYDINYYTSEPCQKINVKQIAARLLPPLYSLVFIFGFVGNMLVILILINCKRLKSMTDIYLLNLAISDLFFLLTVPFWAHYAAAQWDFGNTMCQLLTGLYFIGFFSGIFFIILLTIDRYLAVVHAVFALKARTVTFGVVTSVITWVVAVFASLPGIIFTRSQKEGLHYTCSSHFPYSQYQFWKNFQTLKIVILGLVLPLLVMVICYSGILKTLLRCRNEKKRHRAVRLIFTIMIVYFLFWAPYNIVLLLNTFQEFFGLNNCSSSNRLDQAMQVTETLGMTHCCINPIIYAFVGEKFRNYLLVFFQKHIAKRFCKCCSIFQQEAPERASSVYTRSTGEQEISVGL

[10] = Lipophilicity, log D of the compound; format: physicochemical; settings: octanol/water
[11] = target: C-C chemokine receptor type 1 (Homo sapiens) (UniProt P32246); experiment: Antagonist activity at CCR1
Albumin [12] = target: T4, Albumin (Homo sapiens, UniProt P02768); experiment: Binding affinity to immobilised human serum albumin by chromatographic analysis; format: ADME; settings: isolated protein
T4 sequence (P02768 whole entry): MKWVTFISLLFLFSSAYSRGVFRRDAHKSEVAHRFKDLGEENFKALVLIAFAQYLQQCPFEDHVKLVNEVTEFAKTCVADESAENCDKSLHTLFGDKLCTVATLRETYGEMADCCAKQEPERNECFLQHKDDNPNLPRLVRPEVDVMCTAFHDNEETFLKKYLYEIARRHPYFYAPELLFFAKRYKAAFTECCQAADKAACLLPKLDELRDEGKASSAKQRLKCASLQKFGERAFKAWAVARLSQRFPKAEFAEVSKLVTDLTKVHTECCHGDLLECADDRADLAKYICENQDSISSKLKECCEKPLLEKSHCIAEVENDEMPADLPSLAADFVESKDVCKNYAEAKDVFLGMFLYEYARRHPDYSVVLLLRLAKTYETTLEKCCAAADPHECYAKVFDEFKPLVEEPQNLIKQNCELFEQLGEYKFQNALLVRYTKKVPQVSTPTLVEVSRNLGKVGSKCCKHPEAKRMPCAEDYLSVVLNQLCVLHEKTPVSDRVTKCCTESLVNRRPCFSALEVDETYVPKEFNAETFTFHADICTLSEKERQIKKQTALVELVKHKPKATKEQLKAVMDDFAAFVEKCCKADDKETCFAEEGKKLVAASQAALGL

Albumin [13] = target: T4, Albumin; experiment: Binding affinity to immobilised human serum albumin by ultrafiltration and biacore method; format: ADME; settings: isolated protein
[14] = target: C-C chemokine receptor type 1 (Homo sapiens) (UniProt P32246); experiment: Antagonist activity at human CCR1
[15] = target: T5, C-C chemokine receptor type 1 (Homo sapiens, UniProt P32246); experiment: Antagonist activity at human CCR1 assessed as inhibition of MIP-1-alpha-induced [35S]-GTPgammaS binding after 3 to 4 hrs; format: functional
T5 sequence (P32246 whole entry): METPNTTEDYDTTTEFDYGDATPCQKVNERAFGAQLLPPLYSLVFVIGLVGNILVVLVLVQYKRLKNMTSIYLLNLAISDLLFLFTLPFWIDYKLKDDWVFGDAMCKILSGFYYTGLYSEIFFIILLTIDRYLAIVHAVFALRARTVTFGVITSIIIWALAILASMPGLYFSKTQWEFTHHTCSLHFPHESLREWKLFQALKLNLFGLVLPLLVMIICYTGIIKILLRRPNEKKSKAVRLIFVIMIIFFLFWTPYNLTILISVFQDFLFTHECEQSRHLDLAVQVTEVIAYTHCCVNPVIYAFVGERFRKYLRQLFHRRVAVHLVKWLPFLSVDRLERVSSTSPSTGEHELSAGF

[16] = target: C-C chemokine receptor type 2 (Mus musculus, UniProt P51683); experiment: Antagonist activity at mouse CCR2; format: functional
Sequence of C-C chemokine receptor type 2 (Mus musculus, UniProt P51683) (P51683 whole entry): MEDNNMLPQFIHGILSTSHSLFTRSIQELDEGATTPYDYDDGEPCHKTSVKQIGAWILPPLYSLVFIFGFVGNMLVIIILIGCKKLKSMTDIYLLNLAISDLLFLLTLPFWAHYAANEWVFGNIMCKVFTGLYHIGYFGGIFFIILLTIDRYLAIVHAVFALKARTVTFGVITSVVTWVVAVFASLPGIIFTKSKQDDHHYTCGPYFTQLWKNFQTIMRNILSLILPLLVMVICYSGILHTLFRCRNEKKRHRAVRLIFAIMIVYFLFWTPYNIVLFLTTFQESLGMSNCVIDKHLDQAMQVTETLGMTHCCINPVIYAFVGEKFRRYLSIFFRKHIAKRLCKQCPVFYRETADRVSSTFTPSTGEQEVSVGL

[17] = target: T1, C-C chemokine receptor type 2; experiment: Antagonist activity at CCR2 in human THP1 cells assessed as inhibition of CCL2-induced chemotaxis at 10 uM in presence of 1% human serum; format: functional, cell-based; settings: THP-1; method in brief: as §1
Target sequence in this assay (P41597 whole entry, looked up): as the sequence (P41597 whole entry) above

O=C(O)c1ccccc1Oc1ncccc1NS(=O)(=O)c1ccc(Cl)c(Cl)c1
pKi [1]: 7.50
inhibition [2]: 60%
inhibition [3]: 41%

O=C(O)c1c(F)cccc1Oc1ncc(Cl)cc1NS(=O)(=O)c1ccc(Cl)c(Cl)c1
pKi [1]: 8.70

O=C(O)c1ccccc1Oc1ccc(Cl)cc1NS(=O)(=O)c1ccc(Cl)c(Cl)c1
bioavailability [4]: 70%
half-life [5]: 6.5 h
half-life [6]: 5.9 h
clearance [7]: 0.6 mL/min/kg
Vd (Rattus norvegicus): 0.2 L/kg
pIC50 (Cytochrome P450 1A2): 4.40
pIC50 (Cytochrome P450 2C19): 4.96
pIC50 (Cytochrome P450 2C9): 5.38
pIC50 (Cytochrome P450 2D6): 4.27
pIC50 (Cytochrome P450 3A4): 5.00
pKi [8]: 6.40
pIC50 [9]: 6.20

O=C(O)c1cncc(Oc2ncc(Cl)cc2NS(=O)(=O)c2ccc(Cl)c(Cl)c2)c1
pKi [1]: 8.00
inhibition [2]: 17%
inhibition [3]: 0%
logD [10]: -0.67

O=C(O)c1ccccc1Oc1ccc(Cl)cc1NS(=O)(=O)c1cccc(Cl)c1
pKi [1]: 8.10

Cc1ccc(NS(=O)(=O)c2ccc(Cl)cc2)c(Oc2ccccc2C(=O)O)c1
pKi [1]: 6.20
pKi [11]: 6.20

Cc1ncccc1Oc1ncc(C#N)cc1NS(=O)(=O)c1ccc(Cl)c(Cl)c1
pKi [1]: 7.30
inhibition [2]: 43%
inhibition [3]: 12%
logD [10]: 1.5

O=S(=O)(Nc1cc(Cl)cnc1Oc1cccnc1)c1ccc(Cl)c(Cl)c1
pKi [1]: 7.70
inhibition [2]: 36%
inhibition [3]: 5.4%
logD [10]: 2.32
Activity (Albumin [12]): > 98%
Activity (Albumin [13]): > 99.5%

O=C(O)c1ccccc1Oc1nccnc1NS(=O)(=O)c1ccc(Cl)c(Cl)c1
pKi [1]: 6.10

N#Cc1ccc(Oc2ccccc2C(=O)O)c(NS(=O)(=O)c2ccc(Cl)cc2)c1
pKi [1]: 7.20
pKi [14]: 6.00

O=C(O)c1ccccc1Oc1ccc(Cl)cc1NS(=O)(=O)c1ccc(Cl)s1
pKi [1]: 8.30

O=C(O)c1ccccc1Oc1c(F)cc(C(F)(F)F)cc1NS(=O)(=O)c1ccc(Cl)cc1
pKi [1]: 7.50
pKi [15]: 6.90
pKi [16]: 6.60

O=C(O)c1ccccc1Oc1cccc(F)c1NS(=O)(=O)c1ccc(Cl)cc1
pKi [1]: < 5.50
pKi [11]: < 5.50

O=C(O)c1c(F)cccc1Oc1ccc(C(F)(F)F)cc1NS(=O)(=O)c1ccc(Cl)cc1
pKi [1]: 6.90
pKi [15]: 6.90
pKi [16]: 6.00

O=C(O)c1ccccc1Oc1ccc(Cl)cc1NS(=O)(=O)c1ccc(Cl)cc1
pKi [1]: 7.70
inhibition [17]: 65%
pKi [14]: 6.80

O=C(O)c1ccccc1Oc1c(Cl)cccc1NS(=O)(=O)c1ccc(Cl)cc1
pKi [1]: 6.40
pKi [14]: 6.30

O=C(O)c1ccccc1Oc1ccc(Cl)cc1NS(=O)(=O)c1ccccc1
pKi [1]: 6.80

From ChEMBL document CHEMBL1177762, “Identification of a sulfonamide series of CCR2 antagonists” (Bioorg Med Chem Lett, 2010)
